Measurements from different studies.
pIC50: −log10 of the molar value.
Cell line: MRC5
Effect on: cell growth or viability

Compound | technique | time | pIC50
Oc1ccccc1-c1n[nH]c(-c2ccccc2O)n1 | MTT | 72 h | < 4.00
COc1cccc(C(=O)O[C@@H]2CN3Cc4c(cc5c(c4OC)OCO5)[C@@]24C=C[C@H](OC)C[C@@H]34)c1 | WST-1 |  | < 5.00
CCCCC/C=C/C(=O)CCc1ccc(O)c(OC)c1 | SRB |  | 4.73
O=C([O-])c1ccc(-n2nc(-c3ccccc3O)nc2-c2ccccc2[O-])cc1.O=C([O-])c1ccc(-n2nc(-c3ccccc3O)nc2-c2ccccc2[O-])cc1.[Ti+4] | MTT | 72 h | 4.60
COc1c2c(cc3c1OCO3)[C@]13C=C[C@H](OC)C[C@H]1N(C2)C[C@H]3OC(=O)c1cccc(C)c1 | WST-1 |  | < 5.00
O=C(/C=C/C=C/c1ccc2c(c1)OCO2)N1CCCCC1 | SRB |  | 3.87
CC(C)=CCC/C(C)=C/COc1ccc2ccc(=O)oc2c1 | MTT | 72 h | < 4.00
CC(=O)O[C@H]1C(=O)[C@@]2(C)[C@H]([C@H](OC(=O)c3ccccc3)[C@]3(O)C[C@H](OC(=O)[C@H](O)[C@@H](NC(=O)c4ccccc4)c4ccccc4)C(C)=C1C3(C)C)[C@]1(OC(C)=O)CO[C@@H]1C[C@@H]2O | SRB |  | 7.85
COc1ccc(C(=O)O[C@@H]2CN3Cc4c(cc5c(c4OC)OCO5)[C@@]24C=C[C@H](OC)C[C@@H]34)cc1 | WST-1 |  | < 5.00
COc1cc2ccc(=O)oc2cc1OC | MTT | 72 h | < 4.00
